Legend:
[1] = target: T1, Adenosine receptor A3 (Homo sapiens, UniProt P0DMS8); experiment: Displacement of [3H]PSB-11 from human adenosine receptor A3 expressed in CHO cell membranes incubated for 60 mins by radioligand competition assay; parameters: species or system Cell membrane
T1 sequence (P0DMS8 whole entry): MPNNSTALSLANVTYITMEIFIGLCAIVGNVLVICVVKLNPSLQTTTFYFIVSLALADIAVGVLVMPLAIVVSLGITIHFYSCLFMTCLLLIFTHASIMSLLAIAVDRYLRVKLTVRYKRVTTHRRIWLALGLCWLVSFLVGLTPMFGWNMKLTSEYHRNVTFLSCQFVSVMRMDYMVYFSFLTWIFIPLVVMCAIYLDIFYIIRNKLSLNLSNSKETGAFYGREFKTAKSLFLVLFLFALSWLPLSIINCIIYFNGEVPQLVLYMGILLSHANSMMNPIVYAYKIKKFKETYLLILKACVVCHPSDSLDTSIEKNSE

[2] = target: T2, Adenosine receptor A3 (Rattus norvegicus, UniProt P28647); experiment: Displacement of [3H]NECA from rat adenosine receptor A3 expressed in CHO cell membranes incubated for 60 mins by radioligand competition assay; parameters: species or system Cell membrane
T2 sequence (P28647 whole entry): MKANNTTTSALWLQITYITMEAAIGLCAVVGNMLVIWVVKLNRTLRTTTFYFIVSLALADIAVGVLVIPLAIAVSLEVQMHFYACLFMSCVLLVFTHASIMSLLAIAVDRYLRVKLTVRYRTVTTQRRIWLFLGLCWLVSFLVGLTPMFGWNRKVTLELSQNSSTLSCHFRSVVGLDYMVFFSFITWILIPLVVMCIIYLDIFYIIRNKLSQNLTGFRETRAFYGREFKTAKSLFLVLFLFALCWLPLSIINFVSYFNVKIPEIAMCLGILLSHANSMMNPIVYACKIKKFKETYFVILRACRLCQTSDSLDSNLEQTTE

[3] = target: T3, Adenosine receptor A2b (Homo sapiens) (UniProt P29275); experiment: Displacement of [3H]PSB-603 from human adenosine receptor A2B expressed in CHO cell membranes at 0.1 uM incubated for 75 mins by radioligand competition assay relative to control; conditions: Cell membrane
T3 sequence (whole entry): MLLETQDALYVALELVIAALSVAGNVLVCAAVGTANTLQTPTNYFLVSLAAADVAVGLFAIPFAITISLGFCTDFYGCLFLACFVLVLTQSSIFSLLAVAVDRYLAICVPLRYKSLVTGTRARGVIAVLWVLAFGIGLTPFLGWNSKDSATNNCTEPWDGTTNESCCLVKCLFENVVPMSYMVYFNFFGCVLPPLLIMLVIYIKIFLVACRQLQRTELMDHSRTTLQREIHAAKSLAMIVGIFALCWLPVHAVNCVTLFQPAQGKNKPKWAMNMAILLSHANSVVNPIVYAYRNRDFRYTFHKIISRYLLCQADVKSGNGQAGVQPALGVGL
How it was run: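 CHO membranes expressing human or rat A2B, [3H]PSB-603 0.3 nM. Nonspecific binding defined by 10 µM DPCPX. Preincubated 20 min with adenosine deaminase, then 75 min at rt in Tris-HCl pH 7.4 with 2.5% DMSO. Filters washed with ice-cold 50 mM Tris-HCl containing 0.1% BSA; scintillation counting.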

[4] = target: T4, Adenosine receptor A1 (Rattus norvegicus, UniProt P25099); experiment: Displacement of [3H]CCPA from adenosine receptor A1 in rat brain cortex membranes incubated for 90 mins by radioligand competition assay; type: cell membranes, Cell membrane
T4 sequence (P25099 whole entry): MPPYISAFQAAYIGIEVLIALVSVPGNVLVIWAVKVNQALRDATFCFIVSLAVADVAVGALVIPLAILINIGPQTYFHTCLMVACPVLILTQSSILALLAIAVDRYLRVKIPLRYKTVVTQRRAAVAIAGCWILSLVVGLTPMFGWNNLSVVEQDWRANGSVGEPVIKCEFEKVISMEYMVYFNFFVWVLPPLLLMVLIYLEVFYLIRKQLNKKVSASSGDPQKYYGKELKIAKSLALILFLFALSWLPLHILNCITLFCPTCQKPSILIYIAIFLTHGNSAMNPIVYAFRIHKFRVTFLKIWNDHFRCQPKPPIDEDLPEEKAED

[5] = target: T5, Adenosine receptor A2a (Homo sapiens, UniProt P29274); experiment: Displacement of [3H]MSX2 from human adenosine receptor A2A expressed in HEK293 cell membranes incubated for 30 mins by radioligand competition assay; parameters: species or system Cell membrane
T5 sequence (P29274 whole entry): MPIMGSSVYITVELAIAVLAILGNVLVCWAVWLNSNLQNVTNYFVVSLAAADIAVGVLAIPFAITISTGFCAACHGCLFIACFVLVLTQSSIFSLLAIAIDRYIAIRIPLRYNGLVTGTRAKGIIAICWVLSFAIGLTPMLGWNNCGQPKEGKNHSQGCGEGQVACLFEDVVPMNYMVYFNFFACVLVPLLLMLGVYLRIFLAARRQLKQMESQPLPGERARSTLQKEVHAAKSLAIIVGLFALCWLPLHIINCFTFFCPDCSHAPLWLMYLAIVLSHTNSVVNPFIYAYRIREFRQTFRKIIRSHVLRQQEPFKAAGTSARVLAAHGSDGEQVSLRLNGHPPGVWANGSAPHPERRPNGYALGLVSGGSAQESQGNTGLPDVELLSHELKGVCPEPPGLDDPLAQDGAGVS

[6] = target: T6, Adenosine receptor A1 (Rattus norvegicus) (UniProt P25099); experiment: Displacement of [3H]CCPA from adenosine receptor A1 in rat brain cortex membranes at 0.1 uM incubated for 90 mins by radioligand competition assay; conditions: Cell membrane
T6 sequence (whole entry): T4 sequence (P25099 whole entry)
How it was run: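 A1 competition binding with [3H]CCPA, 0.5 nM. Membranes: CHO cells expressing human A1, or rat brain cortex. Membranes preincubated 20 min with adenosine deaminase (2 U/mL per mg protein). Incubation 90 min at rt in 50 mM Tris-HCl pH 7.4 with 2.5% final DMSO. Nonspecific binding defined by 10 µM 2-chloroadenosine. GF/B filtration, scintillation counting.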

[7] = target: Adenosine receptor A2a (Rattus norvegicus) (UniProt P30543); experiment: Displacement of [3H]MSX2 from adenosine receptor A2A in rat brain striatum membranes at 0.1 uM incubated for 30 mins by radioligand competition assay relative to control; conditions: Cell membrane
Chain of Adenosine receptor A2a (Rattus norvegicus) (P30543 whole entry): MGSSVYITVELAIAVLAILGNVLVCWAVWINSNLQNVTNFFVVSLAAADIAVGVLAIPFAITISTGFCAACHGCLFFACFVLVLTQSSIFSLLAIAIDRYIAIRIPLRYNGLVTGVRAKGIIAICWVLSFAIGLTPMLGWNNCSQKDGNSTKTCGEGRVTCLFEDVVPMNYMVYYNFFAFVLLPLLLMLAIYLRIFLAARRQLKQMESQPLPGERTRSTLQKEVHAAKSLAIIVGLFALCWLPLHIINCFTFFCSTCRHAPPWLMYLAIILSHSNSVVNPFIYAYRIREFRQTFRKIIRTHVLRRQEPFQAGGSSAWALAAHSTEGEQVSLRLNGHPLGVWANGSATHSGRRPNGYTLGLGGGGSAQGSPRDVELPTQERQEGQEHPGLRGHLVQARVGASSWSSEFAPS
How it was run: (§1)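 A2A binding, [3H]MSX-2 1.0 nM. Membranes: rat brain striatum, or HEK293 cells expressing human A2A. Adenosine deaminase preincubation 20 min, then 30 min at rt in 50 mM Tris-HCl pH 7.4 with 2.5% DMSO. Nonspecific binding defined by 50 µM NECA. GF/B filtration, scintillation counting. Single-concentration percent inhibition, ≥3 experiments in duplicate or triplicate.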

[8] = target: Adenosine receptor A2a (Rattus norvegicus, UniProt P30543); experiment: Displacement of [3H]MSX2 from adenosine receptor A2A in rat brain striatum membranes incubated for 30 mins by radioligand competition assay; type: cell membranes, Cell membrane
Chain of Adenosine receptor A2a (Rattus norvegicus, UniProt P30543) (P30543 whole entry): as above

[9] = target: T5, Adenosine receptor A2a; experiment: Displacement of [3H]MSX2 from human adenosine receptor A2A expressed in HEK293 cell membranes at 0.1 uM incubated for 30 mins by radioligand competition assay relative to control; conditions: Cell membrane, in the assay text read “at 1 uM” for “at 0.1 uM”; how it was run: as §1
[10] = target: T7, Adenosine receptor A1 (Homo sapiens, UniProt P30542); experiment: Displacement of [3H]CCPA from human adenosine receptor A1 expressed in CHO cell membranes incubated for 90 mins by radioligand competition assay; parameters: species or system Cell membrane
T7 sequence (P30542 whole entry): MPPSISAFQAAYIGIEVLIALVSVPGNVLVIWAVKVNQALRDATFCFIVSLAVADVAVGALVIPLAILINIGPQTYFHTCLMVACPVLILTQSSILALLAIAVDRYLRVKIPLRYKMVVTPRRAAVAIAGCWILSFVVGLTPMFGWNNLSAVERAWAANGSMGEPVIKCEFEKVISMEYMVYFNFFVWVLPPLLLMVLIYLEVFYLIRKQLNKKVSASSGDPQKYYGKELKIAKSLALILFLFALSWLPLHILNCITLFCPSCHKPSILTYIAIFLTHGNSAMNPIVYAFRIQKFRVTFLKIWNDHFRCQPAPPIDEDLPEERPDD

[11] = target: T8, Adenosine receptor A2b (Homo sapiens, UniProt P29275); experiment: Displacement of [3H]PSB-603 from human adenosine receptor A2B expressed in CHO cell membranes incubated for 75 mins by radioligand competition assay; parameters: species or system Cell membrane
T8 sequence (P29275 whole entry): T3 sequence (whole entry)

[12] = target: T9, Adenosine receptor A3 (Homo sapiens) (UniProt P0DMS8); experiment: Displacement of [3H]PSB-11 from human adenosine receptor A3 expressed in CHO cell membranes at 0.1 uM incubated for 60 mins by radioligand competition assay; conditions: Cell membrane
T9 sequence (whole entry): T1 sequence (P0DMS8 whole entry)
How it was run: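 CHO membranes expressing human A3, [3H]PSB-11 0.5 nM. Nonspecific binding defined by 100 µM R-PIA. Adenosine deaminase preincubation 20 min, then 60 min at rt in 50 mM Tris-HCl pH 7.4 with 2.5% DMSO. Filtered on GF/B, scintillation counted.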

Ki [1] [nM]	Ki [2] [nM]	inhibition [3] [%]	Ki [4] [nM]	Ki [5] [nM]	inhibition [6] [%]	inhibition [7] [%]	Ki [8] [nM]	inhibition [9] [%]	Ki [10] [nM]	Ki [11] [nM]	inhibition ([6]; filed as antagonist) [%]	inhibition ([12]; dose 1 µM, in the assay text read “1 uM” for “0.1 uM”) [%]	inhibition ([12]; filed as antagonist, dose 0.1 µM) [%]	Compound
48.3	607	1	> 1000	> 1000	24	14	> 1000	8	> 1000	> 100				O=C(Nc1nc(-c2ccccc2)c(-c2nc3ccccc3c(=O)n2-c2ccc(Cl)cc2)s1)c1ccco1
25.4	1840		> 1000	> 1000	25	6	> 1000	1	> 1000	> 100				Cc1ccc(-n2c(-c3sc(NC(=O)c4ccco4)nc3-c3ccccc3)nc3ccccc3c2=O)cc1
> 1000			3.47	83.6			391		90.8	> 100				O=C(Nc1nc(-c2ccccc2)c(-c2ccccn2)s1)c1ccccc1
										3200				COc1cc(-c2nc(NC(C)=O)sc2-c2ccncc2)cc(OC)c1OC
4.63	> 10000		> 1000	> 1000	17	1	> 1000	10	> 1000	> 100				COc1ccc(C(=O)Nc2nc(-c3ccccc3)c(-c3nc4ccccc4c(=O)n3-c3ccc(OC)cc3)s2)cc1
8.23	1320		> 1000	> 1000		17	> 1000	3	> 1000	> 100	10			COc1ccc(-n2c(-c3sc(NC(=O)c4ccccc4)nc3-c3ccccc3)nc3ccccc3c2=O)cc1
> 1000			1.77	> 1000		16	> 1000		13.6	> 100		37		COc1ccc(C(=O)Nc2nc(-c3ccccc3)c(C(=O)c3ccc(OC)cc3)s2)cc1
				3660					> 10000	> 10000				CCCOC(=O)c1c(-c2ccccc2)nc(CC)c(C(=O)SCC)c1CCC
124		15	6.69	132			73.3		178	> 100			100	O=C(Nc1nc(-c2ccccc2)c(C(=O)c2ccc(F)cc2F)s1)c1ccco1

Reference: ChEMBL document CHEMBL4680130, “Substituted 4-phenylthiazoles: Development of potent and selective A, A and dual A/A adenosine receptor antagonists” (Eur J Med Chem, 2020)
